Sampled rows, rich in hits. Any-hit rate of the full collection: about 2.1%.
NOD2 RIPK2 PPI: NOD2-RIPK2 protein interaction inhibition | O43353 | CHO BLA complementation NOD2-RIPK2, CCF4 ratio | inhibition, % at 4.98 µM | 0.38% of 360,000 active; in the data active = inhibition above about 21%;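 also: 0% = vehicle only and 100% = reference blocker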
Target sequence (O43353 whole entry, looked up): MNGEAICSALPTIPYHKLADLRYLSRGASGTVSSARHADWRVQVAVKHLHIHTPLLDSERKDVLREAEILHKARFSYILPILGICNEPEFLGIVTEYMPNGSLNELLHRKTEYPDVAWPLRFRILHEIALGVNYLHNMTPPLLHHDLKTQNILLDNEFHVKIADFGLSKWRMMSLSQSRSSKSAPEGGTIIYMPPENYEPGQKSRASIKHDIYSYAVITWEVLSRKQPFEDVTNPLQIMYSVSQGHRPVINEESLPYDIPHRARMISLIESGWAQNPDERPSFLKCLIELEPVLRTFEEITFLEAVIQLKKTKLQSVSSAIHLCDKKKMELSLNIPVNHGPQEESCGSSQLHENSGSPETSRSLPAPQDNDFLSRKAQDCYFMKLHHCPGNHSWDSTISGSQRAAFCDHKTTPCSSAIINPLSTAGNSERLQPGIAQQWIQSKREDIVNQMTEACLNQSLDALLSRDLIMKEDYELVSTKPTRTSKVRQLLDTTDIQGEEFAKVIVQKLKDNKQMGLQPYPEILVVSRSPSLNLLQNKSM
TLR9-MyD88 block: inhibitors of human TLR9-MyD88 binding. Q9NR96+Q99836. CHO BLA complementation TLR9-MyD88, CCF4 FRET ratio. inhibition, % at 4.98 µM. 0.21% of 340,000 active. AID 504734;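 active = inhibition above the mean over all tested compounds plus 3 SD, cut at about 21% in these data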;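 also: 0% = DMSO only wells and 100% = clavulanate BLA inhibitor control wells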
MC4R ag barr: activates human MC4R beta-arrestin recruitment; U2OS MC4R beta-arrestin complementation, luminescence; percent of melanotan II response, DMSO zero; activation, % at 8.9 µM; 0.98% of 360,000 active; AID 540308;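 active = activation above a per-plate cutoff, the mean activation of sample wells on that plate plus 3 SD, cut at about 8% in these data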
TLR4-MyD88 BLA: blocks binding of human TLR4 to MyD88 | O00206+Q99836 | HeLa CL3-4 TLR4/MyD88 BLA complementation, FRET ratio | inhibition, % at 8.4 µM | 0.18% of 200,000 active; in the data active = inhibition above about 25%;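 also: 0% = vehicle and 100% = reference inhibitor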
MC4R antagonist: antagonists of human melanocortin 4 receptor (MC4R); MC4R-expressing cells, MTII-stimulated cAMP, LANCE TR-FRET; 0.48% of 360,000 active; AID 540295; P32245; inhibition, % at 6.5 µM;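 active = inhibition above its plate's cutoff, the mean of tested wells on that plate plus 3 SD, cut at about 29% in these data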;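 also: 0% = Melanotan II alone and 100% = Melanotan II plus saturating MCL0020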
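System – human MC4R-expressing U2OS cells · Also added – Melanotan II · Dosing – one concentration, 6.5 µM nominal · Timing – 30-min compound, 1-h challenge, 1-h detection, room temperature · Measured by – Eu-cAMP/anti-cAMP TR-FRET, emission 671 nm · Replicates – singlicate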
MIN6 prolif: induces beta-cell replication in MIN6 cells; MIN6 cells proliferation, ATPlite luminescence, 48 h; cells starved in 0.2% serum; 100% = growth in 10% serum; proliferation, % at 10 µM; 0.29% of 330,000 active;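 active = compounds whose signal lies at least 3.5 SD above the mean of all wells on their plate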;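 also: 0% = DMSO-treated cells in low-serum medium and 100% = 10% serum control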
* marks the source's active call; other numbers are inactive results; . = no result shown.

SMILES	NOD2 RIPK2 PPI	TLR9-MyD88 block	MC4R ag barr	TLR4-MyD88 BLA	MC4R antagonist	MIN6 prolif
COc1ccccc1-c1nc(S(=O)(=O)c2ccccc2)c(N2CCCCC2)o1	-3.2	-4.8	-0.8	.	32.3*	-6.6
Cc1ccc(C)c(N(C)C(=O)c2cc3c(=O)[nH]c4ccc(C)cc4c3s2)c1	2.0	2.2	9.1*	.	-31.6	-3.9
O=C(/C=C/c1ccccc1)NC(=S)Nc1ccc(N2CCOCC2)cc1	1.9	3.5	14.0*	-3.4	5.9	-1.4
Cc1nc2ccccc2n1S(=O)(=O)N(C)C	6.0	-3.9	-5.0	-13.8	4.7	0.0
CCOC(=O)C1CCN(C(=O)c2cc(COc3ccc(F)cc3F)on2)CC1	-8.8	-0.1	-3.2	.	-1.0	2.5
O=S(=O)(Nc1ccc2ccccc2c1)c1ccccc1	-0.3	0.7	0.9	7.7	-3.9	0.0
Clc1ccc(N=NN2CCOCC2)cc1	0.4	2.5	1.8	.	-9.2	-1.5
COc1cccc(-c2cc(NC=O)c3ncc(-c4ccc(C(C)=O)cc4)n3c2)c1	-2.4	.	8.4*	.	2.0	.
Cc1cc(-c2ccc(C(C)C)c(S(=O)(=O)N3CCN(c4ccccn4)CC3)c2)on1	-8.0	-0.4	-2.6	.	-3.9	-6.1
Cc1c(C(=O)OCC(=O)NCc2ccc3c(c2)OCO3)cccc1[N+](=O)[O-]	-0.1	5.7	-1.6	-1.7	-1.7	0.0
CCOc1cc(/C=C2/C(=N)N3C=CSC3=NC2=O)ccc1OCCCOc1ccccc1C	-5.1	-10.2	9.4*	-6.8	3.3	-4.6
CCc1ccc2c(c1)cc(CN(C(=S)Nc1cccc(C)c1)C1CC1)c1nnnn12	0.1	5.6	12.7*	11.0	-10.2	-3.5
CCCCN(C(=O)C(C)Oc1ccc(Cl)cc1)c1c(N)n(CCCC)c(=O)[nH]c1=O (centres undefined)	7.9	8.2	-2.8	.	2.0	1.0
COc1ccc(S(=O)(=O)N(C)C)cc1NCC(=O)Nc1cccc(C#N)c1	-3.0	3.0	-1.4	-10.5	8.3	2.6
Cc1ccc2c(c1)c(-c1ccccc1)nc1nncn12	1.4	11.8	-0.7	-2.2	-3.6	2.5
Cc1ccc2nc(N(CCCN(C)C)C(=O)c3cc(-c4cccs4)nc4ccccc34)sc2c1	-0.1	-22.8	9.2*	.	5.4	-7.4
CCCCNc1c(-c2ccc(SC(C)CC)cc2)nc2ccc(Cl)cn12 (centres undefined)	-9.4	.	.	.	.	.
Clc1cccc(Cl)c1CSc1nnc(-c2ccncc2)s1	-0.8	-3.9	30.8*	.	6.6	-3.6
CCOC(=O)Cc1ccc(NC(=O)c2cccc([N+](=O)[O-])c2)cc1	-9.0	-1.4	-2.1	-3.9	9.2	-3.8
CC(C)CCn1c(SCc2ccc(Cl)cc2)nc2c1c(=O)[nH]c(=O)n2C	-11.4	4.2	5.3	-3.0	2.0	3.4
CCOc1ccc(/C=C/C(=O)Nc2ccc(OC)cc2[N+](=O)[O-])cc1	3.4	2.6	34.3*	-3.6	-8.8	0.3
CC1(c2ccc(Cl)cc2)NC(=O)N(CC(=O)Nc2cccnc2Cl)C1=O (centres undefined)	-1.2	-13.3	-1.7	.	19.0	0.1
COc1ccc(/C=C2\SC(=O)N(CC(=O)Nc3ccc(F)cc3)C2=O)cc1O	8.3	-2.5	9.2*	.	10.8	-3.5
COC(=O)c1ccc(C2C(Oc3ccccc3)C(=O)N2CCc2ccc(OC)c(OC)c2)cc1 (centres undefined)	-5.9	1.2	8.9*	3.7	5.6	-1.9
Cc1ccc(-c2nn(-c3ccccc3)cc2CNCc2ccccc2)cc1	13.6	.	9.5*	2.7	0.3	-5.6
COc1ccc(NC(=O)c2cccc3c(-c4cnn(C)c4)coc23)cc1	-1.9	.	-0.8	.	2.8	.

Assay outcomes deposited in PubChem BioAssay by several laboratories.
